Experimental data published in ChEMBL document CHEMBL4406875, “Design, synthesis and biological evaluation of amino acids-oleanolic acid conjugates as influenza virus inhibitors” (Bioorg Med Chem, 2019).

Tests used:
Influenza B virus [1] = experiment: Antiviral activity against oseltamivir resistant Yamagata lineage of Influenza B virus (B/Massachusetts/2/2012) BX-51B infected in MDCK cells assessed as inhibition of virus-induced cytopathic effect measured after 45 hrs by CellTiter-Glo luminescence assay; type: functional, organism-based; conditions: B/Massachusetts/02/2012 BX-51B
Method in brief: (§1)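 MDCK cells (5,000/well) were seeded one day before infection. Infection medium was high-glucose DMEM with 1% FBS and trypsin (1 μg/mL). Compounds were added at various concentrations and cells infected at MOI 0.1. After 45 h, viability was read by CellTiter-Glo luminescence. IC50 was taken from dose-response curves, as the mean of duplicate samples from three independent experiments.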

Influenza B virus [2] = experiment: Antiviral activity against oseltamivir resistant Victoria lineage of Influenza B virus (B/Brisbane/60/2008) BX-35 infected in MDCK cells assessed as inhibition of virus-induced cytopathic effect measured after 45 hrs by CellTiter-Glo luminescence assay; type: functional, organism-based; conditions: B/Brisbane/60/2008 BX-35, MDCK; method in brief: as §1

Structure (SMILES) | IC50 (Influenza B virus [1]) [µM] | IC50 (Influenza B virus [2]) [µM]
CCOC(=O)C1=C[C@@H](OC(CC)CC)[C@H](NC(C)=O)[C@@H](N)C1 [OSELTAMIVIR PHOSPHATE] | > 100 | > 100
CC1(C)CC[C@]2(C(=O)N[C@@H](CCCNC(=N)N)C(=O)O)CC[C@]3(C)C(=CC[C@@H]4[C@@]5(C)CC[C@H](O)C(C)(C)[C@@H]5CC[C@]43C)[C@@H]2C1 | 45.8 | 61.6
